Results on 18 molecules are retold here after ChEMBL document CHEMBL1124345, “Linear and proximal benzo-separated alkylated xanthines as adenosine-receptor antagonists” (J Med Chem, 1989).

A value given as a limit tells only on which side of the number the result lay.

In one experiment the target is Adenosine A2 receptor (Rattus norvegicus, UniProt P29276+P30543). The experiment in a line: Binding affinity against Adenosine A2 receptor in rat striatal membrane, using [3H]-NECA as the radioligand.
For experiment [1], the target named is Adenosine receptors; A1 & A2 (Rattus norvegicus) (UniProt P29276+P25099+P30543). In words: (§1) Selectivity for A2 and A1 receptors was evaluated. Type of experiment: protein assay. A digest of the protocol:
(§2)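 Rat brain membranes (A1) bound with 1 nM [3H]-N6-cyclohexyladenosine (25 Ci/mmol). Rat striatal membranes (A2) bound with 4 nM [3H]NECA (30 Ci/mmol) in the presence of 50 nM N6-cyclopentyladenosine. Both incubations ran 1 h at 25 °C. Selectivity compares the affinities from the two binding assays.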

In a further experiment the target is T1, Adenosine receptor A1 (Rattus norvegicus, UniProt P25099).
T1 sequence (P25099 whole entry): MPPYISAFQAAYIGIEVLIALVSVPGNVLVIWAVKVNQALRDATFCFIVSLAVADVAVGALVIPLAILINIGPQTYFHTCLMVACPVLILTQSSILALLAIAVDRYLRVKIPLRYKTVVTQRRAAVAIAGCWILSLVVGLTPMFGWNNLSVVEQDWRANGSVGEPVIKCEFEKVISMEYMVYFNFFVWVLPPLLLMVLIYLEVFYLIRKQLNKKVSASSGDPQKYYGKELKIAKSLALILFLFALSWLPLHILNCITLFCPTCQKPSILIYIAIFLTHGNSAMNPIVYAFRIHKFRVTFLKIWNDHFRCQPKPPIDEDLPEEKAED
In words: Binding affinity against Adenosine A1 receptor in rat brain membrane, using [3H]N6-cyclohexyladenosine as the radioligand. Type of experiment: tissue-based.

The nature of experiment [2]: as §1. In a few lines:
as §2

As for `CCCn1c(=O)c2cc3nc[nH]c3cc2n(CCC)c1=O`, the Ki on Adenosine A2 receptor is 1.32 µM; on Adenosine receptor A1, 0.123 µM. Besides, the Ratio in experiment [1] came to 10.7.

Consider `CC(C)Cn1c(=O)n(C)c(=O)c2nc[nH]c21` [ISOBUTYLMETHYLXANTHINE], for which the Ratio in experiment [2] was found to be 5.6. The Ki at Adenosine A2 receptor was 13.8 µM.

Consider `Cn1c(=O)c2cc3c(cc2n(C)c1=O)ncn3C`, for which the Ki on Adenosine A2 receptor was determined as 23 µM; at Adenosine receptor A1, 11.6 µM. In addition, in experiment [1], the Ratio was 1.99.

The molecule `Cn1c(=O)c2cc3[nH]cnc3cc2n(C)c1=O` came in with a Ki at Adenosine receptor A1 of 24 µM.

As to `Cn1c(=O)c2cc3nc(-c4ccccc4)[nH]c3cc2n(C)c1=O`, the Ki on Adenosine A2 receptor and on Adenosine receptor A1 was greater than 100 µM throughout.

Consider `Cn1c(=O)c2ncn(C)c2n(C)c1=O` [ISOCAFFIENE], for which, on Adenosine receptor A1, the Ki was greater than 1000 µM.

Molecule `Cn1c(=O)c2cc3nc[nH]c3cc2n(C)c1=O` registered a Ki on Adenosine A2 receptor of 85 µM. In experiment [1], the Ratio stood at 3.6.

For the molecule `Cn1c(=O)c2c3nc[nH]c3ccc2n(C)c1=O`, the Ki on Adenosine A2 receptor stood at 17.9 µM; at Adenosine receptor A1, 13.4 µM. Besides, the Ratio in experiment [1] came to 1.34.

For the molecule `CCCCn1c(=O)c2c3nc[nH]c3ccc2n(CCCC)c1=O`, the inhibitory constant (Ki) on Adenosine A2 receptor worked out at 1.96 µM; on Adenosine receptor A1, 0.174 µM. Also, the Ratio in experiment [1] is 11.2.

`CCCn1c(=O)c2c3nc[nH]c3ccc2n(CCC)c1=O`: the Ki on Adenosine A2 receptor is 0.79 µM; on Adenosine receptor A1 it was 0.296 µM. Also, in experiment [1], the Ratio worked out at 2.7.

On to `CC(C)Cn1c(=O)n(C)c(=O)c2c3nc[nH]c3ccc21`, for which the Ki on Adenosine A2 receptor was found to be 1.97 µM; at Adenosine receptor A1 it was 0.86 µM. Besides, the Ratio in experiment [1] turned out to be 2.3.

As to `CC(C)Cn1c(=O)n(C)c(=O)c2cc3[nH]cnc3cc21`, the Ki on Adenosine A2 receptor amounted to 2.4 µM; on Adenosine receptor A1, 0.62 µM. In experiment [1], the Ratio was found to be 3.9.

For the molecule `CCn1c(=O)c2cc3nc(-c4ccccc4)[nH]c3cc2n(CC)c1=O`, the Ki at Adenosine A2 receptor and on Adenosine receptor A1 was greater than 100 µM in each case.

With `CCCCn1c(=O)c2cc3nc[nH]c3cc2n(CCCC)c1=O`, the results for the Ki on Adenosine A2 receptor and at Adenosine receptor A1 were 0.67 µM and 0.179 µM, respectively. Besides, in experiment [1], the Ratio turned out to be 3.7.

On to `Cn1c(=O)c2c3nc(-c4ccccc4)[nH]c3ccc2n(C)c1=O`, for which the Ratio in experiment [2] was determined as 23. The Ki at Adenosine A2 receptor turned out to be 10.4 µM; on Adenosine receptor A1, 0.45 µM.

Turning to `Cn1c(=O)c2cc3ncn(C)c3cc2n(C)c1=O`, the Ki on Adenosine A2 receptor was found to be 58 µM; on Adenosine receptor A1, 15.2 µM. The Ratio in experiment [1] worked out at 3.8.

For `Cn1c(=O)c2c3c(ccc2n(C)c1=O)ncn3C`, the Ki was 12.7 µM on Adenosine A2 receptor and 10.3 µM at Adenosine receptor A1. Also, in experiment [1], the Ratio came out at 1.23.

As to `CCn1c(=O)c2c3nc(-c4ccccc4)[nH]c3ccc2n(CC)c1=O`, the results for the Ki at Adenosine A2 receptor and on Adenosine receptor A1 were 58 µM and greater than 100 µM, respectively.

By Ki is commonly meant the dissociation constant of the complex between target and ligand, obtained from inhibition or displacement. Read a high Ki as lower affinity.
